Measurements taken from ChEMBL document CHEMBL5055621, “Synthesis and Characterization of the Novel Rodent-Active and CNS-Penetrant P2X7 Receptor Antagonist Lu AF27139” (J Med Chem, 2021).

Experiments:
[1] = target: T1, Cytochrome P450 2C8 (Homo sapiens, UniProt P10632); assay: Time dependent inhibition of CYP2C8 (unknown origin) upto 25 uM; type: ADME
T1 sequence (P10632 whole entry): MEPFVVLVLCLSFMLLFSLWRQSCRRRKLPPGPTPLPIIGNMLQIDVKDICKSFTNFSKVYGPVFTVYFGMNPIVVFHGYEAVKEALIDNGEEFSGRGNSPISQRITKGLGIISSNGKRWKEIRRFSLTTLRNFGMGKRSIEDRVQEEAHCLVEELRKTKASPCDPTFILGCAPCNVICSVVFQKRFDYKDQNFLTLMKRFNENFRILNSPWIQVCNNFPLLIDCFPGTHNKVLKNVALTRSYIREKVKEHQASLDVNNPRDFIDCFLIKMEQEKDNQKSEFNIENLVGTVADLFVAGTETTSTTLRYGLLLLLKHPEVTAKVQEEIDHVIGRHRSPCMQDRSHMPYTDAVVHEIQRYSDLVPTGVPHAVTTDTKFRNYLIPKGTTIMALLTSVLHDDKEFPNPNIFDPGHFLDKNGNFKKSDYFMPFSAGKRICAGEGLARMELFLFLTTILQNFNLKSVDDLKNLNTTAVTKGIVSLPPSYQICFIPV

[2] = Tmax in male rat at 3 mg/kg, po after 7 days; type: ADME, organism-based; conditions: in vivo, time 7 day
[3] = target: Adenosine receptor A2a (Homo sapiens) (UniProt P29274); assay: Displacement of [3H]-CGS 21680 from human recombinant adenosine A2A receptor at 10 uM after 120 mins by scintillation counting analysis relative to control
[4] = Free plasma concentration in rat at 30 mg/kg, po after 1 hr by ex vivo equilibrium dialysis; type: ADME, organism-based
How it was run: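 Male Sprague–Dawley rats were dosed orally at 1–100 mg/kg, and total plasma concentration was measured at 1 and 2 h. This was multiplied by fraction unbound from ex vivo equilibrium dialysis; mean ± SEM, n = 3 animals.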

[5] = Reduction in LPS/BzATP-induced IL-1beta release in icv dosed C57BL/6NCrl mouse frontal cortex assessed as minimal effective dose pretreated 1 hr before BzATP stimulus; type: functional; conditions: read-out: MED
How it was run: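 Rats and mice with frontal cortex microdialysis probes and a lateral ventricle cannula received icv LPS (rat 3 μg/5 μL; mouse 0.1 μg/3 μL), and 1 h later oral compound in 20% HP-β-cyclodextrin. BzATP icv (rat 50 μg; mouse 5 μg) followed 1 h later.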

[6] = Cmax in female mouse at 100 mg/kg, po after 14 days; conditions: in vivo
[7] = target: T2, P2X purinoceptor 7 (Mus musculus, UniProt Q9Z1M0); assay: Displacement of [3H]-A-804598 from mouse P2X7 receptor expressed in HEK293 cell membrane by in vitro binding assay; type: cell membranes
T2 sequence (Q9Z1M0 whole entry): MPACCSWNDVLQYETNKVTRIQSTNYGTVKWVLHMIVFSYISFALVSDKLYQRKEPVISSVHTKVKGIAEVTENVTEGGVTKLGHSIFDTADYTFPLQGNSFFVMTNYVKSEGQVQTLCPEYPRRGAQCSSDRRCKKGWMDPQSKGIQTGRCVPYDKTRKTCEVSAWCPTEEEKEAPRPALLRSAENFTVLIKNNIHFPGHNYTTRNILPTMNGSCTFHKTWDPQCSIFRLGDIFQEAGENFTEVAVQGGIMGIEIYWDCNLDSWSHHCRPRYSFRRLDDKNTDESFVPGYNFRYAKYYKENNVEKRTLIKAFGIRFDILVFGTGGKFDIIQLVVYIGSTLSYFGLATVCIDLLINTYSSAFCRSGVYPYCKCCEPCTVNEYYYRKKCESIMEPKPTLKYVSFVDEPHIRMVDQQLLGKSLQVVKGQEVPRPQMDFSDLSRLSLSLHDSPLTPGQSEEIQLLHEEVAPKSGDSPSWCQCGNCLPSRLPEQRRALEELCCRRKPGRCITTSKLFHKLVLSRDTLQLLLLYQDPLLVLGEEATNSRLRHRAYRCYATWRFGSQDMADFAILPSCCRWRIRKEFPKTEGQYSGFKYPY

Chain of Adenosine receptor A2a (Homo sapiens) (P29274 whole entry): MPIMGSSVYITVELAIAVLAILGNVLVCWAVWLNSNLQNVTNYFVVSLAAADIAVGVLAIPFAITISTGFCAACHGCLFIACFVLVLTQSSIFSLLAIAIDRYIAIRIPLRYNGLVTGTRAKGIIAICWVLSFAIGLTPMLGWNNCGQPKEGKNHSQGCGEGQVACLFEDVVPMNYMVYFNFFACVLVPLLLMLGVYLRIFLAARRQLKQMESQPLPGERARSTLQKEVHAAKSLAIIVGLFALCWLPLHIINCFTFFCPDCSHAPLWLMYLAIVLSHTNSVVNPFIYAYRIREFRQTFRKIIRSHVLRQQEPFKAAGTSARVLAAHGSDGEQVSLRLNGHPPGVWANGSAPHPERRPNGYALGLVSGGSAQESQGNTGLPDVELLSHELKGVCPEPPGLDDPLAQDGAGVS

TDI [1]: Not Active | Tmax [2]: 1 h | inhibition [3]: 34% | Cp(f) [4]: 414 nM | Cmax [6]: 61.6 µM | Ki [7]: 180 nM
SMILES: O=C(NC[C@H](c1ccc(Cl)cc1)N1CCOCC1)c1sc(-c2ncccn2)nc1C(F)(F)F
minimal effective dose [5]: 10 mg/kg
